A short description of data set [1]: Toxicity in BALB/c mouse model of skin abscess infected with methicillin-resistant Staphylococcus aureus ATCC 33591 assessed as effect on LDH levels at 1.5 to 3 mg/kg injected into shaved area of skin once daily for 4 days. It is filed as organism-based. The following applies: in vivo, other, 96 h. The gist of the method: (§1)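 Infected BALB/c mice (n=5/group) dosed 1.5 or 3 mg/kg into the infected skin once daily for 4 days; blood collected on day 4 and day 14, centrifuged 3,500 rpm 15 min, serum biochemistry analysed.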

A short description of data set [2]: Toxicity in BALB/c mouse model of skin abscess infected with methicillin-resistant Staphylococcus aureus ATCC 33591 assessed as effect on body weight at 1.5 to 3 mg/kg injected into shaved area of skin once daily for 4 days measured every day. It is filed as organism-based. The following applies: in vivo, other, 96 h. The gist of the method: (§2)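 Female BALB/c mice, 6-8 weeks, n=5 per group, backs shaved and depilated 1 day before; 50 µL subcutaneous 1.7 × 10⁹ CFU/mL MRSA ATCC 33591. From 6 h post-infection, 40 µL vehicle, vancomycin 3 mg/kg, or compound 1.5 or 3 mg/kg injected at infection site once daily for 4 days; weight recorded daily. Skin homogenised in saline 12 h after last dose, plated on LB agar 37 °C ≥16 h; log10 CFU/abscess; t-test.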

Data set [3] can be described thus: Toxicity in BALB/c mouse model of skin abscess infected with methicillin-resistant Staphylococcus aureus ATCC 33591 assessed as effect on albumin levels at 1.5 to 3 mg/kg injected into shaved area of skin once daily for 4 days. It counts as organism-based. The following applies: in vivo, other, 96 h. The method in brief:
as §1

In data set [4] the test system is Staphylococcus aureus. The data set is described as follows: Antivirulence activity against methicillin-resistant Staphylococcus aureus ATCC 33591 infected in BALB/c mouse model of skin abscess assessed as reduction in spleen histopathological changes at 1.5 to 3 mg/kg injected into shaved area of skin once daily for 4 days measured after 12 hrs post last dose by hematoxylin and eosin staining based optical microscopy. It counts as functional, organism-based. The method in brief: (§3)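 Same MRSA ATCC 33591 skin-abscess model in female BALB/c mice (n=5/group), 40 µL compound at 1.5 or 3 mg/kg injected into the infected shaved skin once daily for 4 days. On day 4 infected skin and heart, liver, spleen, lung, kidney fixed in 4% paraformaldehyde, embedded, sectioned, H&E stained and examined by microscopy; PBS-treated uninfected and vehicle controls.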

In data set [5] the target is T1, ATP-dependent Clp protease proteolytic subunit (Staphylococcus aureus (strain NCTC 8325)) (UniProt Q2G036).
T1 sequence (whole entry): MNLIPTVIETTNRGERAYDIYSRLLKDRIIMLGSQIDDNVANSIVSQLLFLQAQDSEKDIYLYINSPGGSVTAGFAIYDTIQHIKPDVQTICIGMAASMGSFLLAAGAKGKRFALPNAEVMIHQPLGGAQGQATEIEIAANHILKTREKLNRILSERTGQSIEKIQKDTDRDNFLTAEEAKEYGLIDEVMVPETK
The data set is described as follows: Inhibition of ClpP in wild type Staphylococcus aureus NCTC8325 assessed as reduction in bacteria-induced hemolysis of sheep erythrocytes by measuring hemoglobin release incubated for 15 mins. The gist of the method:
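S. aureus strains grown overnight in MHB, diluted to OD600 0.05, then grown at 37 °C to OD600 ~0.6. Serially diluted inhibitor or DMSO added for 8 h more growth. Supernatant mixed 1:1 with 5% sheep erythrocytes, spun 1,500 rpm for 15 min, hemoglobin read at 545 nm. EC50 by nonlinear fit; thrice, triplicate tubes.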

Data set [6] is described as follows: Toxicity in BALB/c mouse model of skin abscess infected with methicillin-resistant Staphylococcus aureus ATCC 33591 assessed as induction of adverse effects at 1.5 to 3 mg/kg injected into shaved area of skin once daily for 4 days measured every day. It is filed as organism-based. The following applies: in vivo, other, 96 h. The gist of the method:
as §2

For data set [7], the target named is T1, ATP-dependent Clp protease proteolytic subunit (Staphylococcus aureus (strain NCTC 8325)). The data set is described as follows: Potency index, ratio of IC50 for BTZ to IC50 for test compound for inhibition of ClpP in methicillin-resistant Staphylococcus aureus ATCC 33591 assessed as reduction in bacteria-induced hemolysis of sheep erythrocytes by measuring hemoglobin release incubated for 15 mins.

In data set [8] the test system is Staphylococcus aureus. Put plainly: Antivirulence activity against methicillin-resistant Staphylococcus aureus ATCC 33591 infected in BALB/c mouse model of skin abscess assessed as reduction in heart histopathological changes at 1.5 to 3 mg/kg injected into shaved area of skin once daily for 4 days measured after 12 hrs post last dose by hematoxylin and eosin staining based optical microscopy. It counts as functional, organism-based. The gist of the method:
as §3

The nature of data set [9]: Toxicity in BALB/c mouse model of skin abscess infected with methicillin-resistant Staphylococcus aureus ATCC 33591 assessed as effect on uric acid levels at 1.5 to 3 mg/kg injected into shaved area of skin once daily for 4 days. It is filed as organism-based. The following applies: in vivo, other, 96 h. The gist of the method: as §1
A short description of data set [10]: Toxicity in BALB/c mouse model of skin abscess infected with methicillin-resistant Staphylococcus aureus ATCC 33591 assessed as increase in AST levels at 1.5 to 3 mg/kg injected into shaved area of skin once daily for 4 days measured on day 14. It is filed as organism-based. The following applies: in vivo, other, 96 h. The method in brief: as §1
Data set [11] relates to Staphylococcus aureus. Put plainly: Inhibition of virulence-related genes expression in methicillin-resistant Staphylococcus aureus ATCC 33591 assessed as reduction in lukS expression at 4 to 16 uM by qPCR analysis relative to control. It is filed as functional, organism-based. The gist of the method: (§4)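 Total RNA from 2×10⁸ CFU treated MRSA by liquid-nitrogen freeze-thaw and TRIzol; qPCR relative to gyrB endogenous control; three experiments, triplicate wells.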

For data set [12], the system named is Staphylococcus aureus. Put plainly: Inhibition of virulence-related genes expression in methicillin-resistant Staphylococcus aureus ATCC 33591 assessed as reduction in RNAIII effector, expression at 16 uM by qPCR analysis relative to control. It is filed as functional. The method in brief: as §4
A short description of data set [13]: Toxicity in BALB/c mouse model of skin abscess infected with methicillin-resistant Staphylococcus aureus ATCC 33591 assessed as effect on alkaline phosphatase levels at 1.5 to 3 mg/kg injected into shaved area of skin once daily for 4 days. It is filed as organism-based. Particulars: in vivo, other, 96 h. The method in brief: as §1
Data set [14] relates to Staphylococcus aureus. Put plainly: Inhibition of virulence-related genes expression in methicillin-resistant Staphylococcus aureus ATCC 33591 assessed as reduction in aur expression at 4 to 16 uM by qPCR analysis relative to control. It is filed as functional, organism-based. The method in brief: as §4
For orientation: Quantitative PCR measures a nucleic acid by following its amplification.

Data set [15] deals with Staphylococcus aureus. The data set is described as follows: Inhibition of Staphylococcus aureus NCTC8325 with delta clpP assessed as reduction in bacteria-induced hemolysis of sheep erythrocytes by measuring hemoglobin release at 0.5 to 64 uM. It is filed as functional, organism-based. The gist of the method:
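S. aureus NCTC8325 ΔclpP grown in MHB from OD600 0.05 to ~0.6 at 37 °C, then 8 h with serially diluted inhibitor or DMSO. Culture supernatant mixed 1:1 with 5% sheep erythrocytes, centrifuged 1,500 rpm for 15 min, hemoglobin at 545 nm. Thrice, triplicate tubes.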

In data set [16] the test system is Staphylococcus aureus. The data set is described as follows: Antivirulence activity against methicillin-resistant Staphylococcus aureus ATCC 33591 infected in BALB/c mouse model of skin abscess assessed as reduction in liver histopathological changes at 1.5 to 3 mg/kg injected into shaved area of skin once daily for 4 days measured after 12 hrs post last dose by hematoxylin and eosin staining based optical microscopy. It is filed as functional, organism-based. The method in brief: as §3

Data set [17] has as its target Coagulation factor X (Homo sapiens) (UniProt P00742). The data set is described as follows: Inhibition of human F10a up to 100 uM pre-incubated for 10 mins before Pefachrome Fxa addition and measured after […] based assay.
Data set [18] relates to Staphylococcus aureus. The data set is described as follows: Inhibition of virulence-related genes expression in methicillin-resistant Staphylococcus aureus ATCC 33591 assessed as reduction in hla expression at 4 to 16 uM by qPCR analysis relative to control. It counts as functional, organism-based. The method in brief: as §4

Each structure is given as a SMILES string. The source made the active and inactive calls. The calls are words filed in the database; no cut-off is given here. Some results are limits rather than exact numbers.

Coagulation factor X (Homo sapiens), sequence (P00742 41-179 limits assumed): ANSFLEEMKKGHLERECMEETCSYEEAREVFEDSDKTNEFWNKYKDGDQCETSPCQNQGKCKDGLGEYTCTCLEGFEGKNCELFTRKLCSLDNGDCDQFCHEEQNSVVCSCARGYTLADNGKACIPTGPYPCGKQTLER
Coagulation factor X (Homo sapiens), sequence (P00742 235-488 limits assumed): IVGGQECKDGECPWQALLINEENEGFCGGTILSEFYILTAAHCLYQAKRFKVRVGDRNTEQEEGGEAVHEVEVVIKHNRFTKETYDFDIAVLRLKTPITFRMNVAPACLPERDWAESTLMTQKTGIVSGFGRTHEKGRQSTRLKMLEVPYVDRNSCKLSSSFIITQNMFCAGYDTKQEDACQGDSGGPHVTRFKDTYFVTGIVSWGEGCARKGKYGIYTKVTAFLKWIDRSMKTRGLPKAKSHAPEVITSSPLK

Turning to `CC(C)C[C@H](NC(=O)[C@H](Cc1c[nH]c2ccccc12)NC(=O)c1cc(Cl)ccc1Cl)B(O)O`, the Activity result in data set [1], in data set [2], in data set [3], in data set [6], in [9] and in [10] was “Non-Toxic” in each case. For the same molecule, the Activity result in data set [13] is “Non-Toxic”. The result in the data set on Staphylococcus aureus [4], in the data set with Staphylococcus aureus [8] and with Staphylococcus aureus [16] was Active. Also, the inhibition entry in data set [5] was “Dose-dependent effect”. In addition, the Ratio IC50 in data set [7] stood at 30. In addition, the inhibition result in the data set with Staphylococcus aureus [11], in the data set on Staphylococcus aureus [14] and in the data set with Staphylococcus aureus [18] was “Active” each time. In addition, the “fold change (FC)” value in the data set on Staphylococcus aureus [12] was greater than 10. Moreover, the inhibition result (in the data set with Staphylococcus aureus [15]; in data set [17]) was “inactive” throughout.

The record behind these values is ChEMBL document CHEMBL4402562, “Discovery of Novel Peptidomimetic Boronate ClpP Inhibitors with Noncanonical Enzyme Mechanism as Potent Virulence Blockers in Vitro and in Vivo” (J Med Chem, 2020).
